Experimental data taken from ChEMBL document CHEMBL4043283, “Discovery and Preclinical Development of IIIM-290, an Orally Active Potent Cyclin-Dependent Kinase Inhibitor” (J Med Chem, 2018).
pIC50: −log10 of the molar value. Values after ≈ are worked out from the molar mass of the structure shown.

Experiments:
[1] = Protein binding in rat plasma at 3 uM after 5 hrs by equilibrium dialysis method; assay type: ADME, cell-free; settings: read-out: PPB (converted)
Lung = experiment: Drug uptake in Sprague-Dawley rat lung at 30 mg/kg, po after 8 hrs; assay type: ADME, organism-based; settings: in vivo
[2] = molecular target: Cyclin-dependent kinase 4/cyclin D1 (Homo sapiens) (UniProt P11802+P24385); experiment: Inhibition of full length wild type human CDK4/cyclin D1 expressed in mammalian expression system at 0.5 uM by KINOMEscan method relative to control
Procedure, shortened: (§1)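 Competition binding screen (KINOMEscan) at 0.5 μM; primary binding read out as % of control, lower values indicating stronger interaction.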

NCI-H226 = experiment: Growth inhibition of human NCI-H226 cells after 48 hrs by MTT assay; assay type: functional; settings: NCI-H226, 48 h
Procedure, shortened: (§2)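 Cancer cell lines sourced from the National Cancer Institute (USA). Cells kept in appropriate growth medium at 37 °C, 95% humidity, 5% CO2. Antiproliferation read by tetrazolium (MTT) assay. GI50 values were determined only for compounds selected after an initial single-concentration screen.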

[3] = Cmax in BALB/c mouse at 1 mg/kg, iv by LC-MS/MS analysis; assay type: ADME, organism-based; design: dose 1 mg/kg, route intravenous; settings: in vivo
[4] = Half life in mouse liver S9 fraction preincubated for 5 mins followed by NADPH addition measured after 30 mins by LC-MS/MS analysis; assay type: ADME, tissue-based
Procedure, shortened: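 Parent loss followed over time to give half-life, with NADPH as cofactor for microsomal phase I metabolism.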

HOP-92 = experiment: Growth inhibition of human HOP92 cells after 48 hrs by MTT assay; assay type: functional; settings: HOP-92, 48 h; procedure, shortened: as §2
[5] = Pancreas to plasma partition coefficient, Kp of the compound in BALB/c mouse at 30 mg/kg, po measured at 8 hrs; assay type: ADME, organism-based; settings: pancreas and plasma
[6] = Half life in human hepatocytes at 3 uM after 180 mins by LC-MS/MS analysis; assay type: ADME, cell-based, Hepatocyte
Caco-2 = experiment: Growth inhibition of human Caco2 cells at 10 uM after 48 hrs by MTT assay relative to control; assay type: functional; settings: Caco-2, 48 h, read-out: GI
Procedure, shortened: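 Single-concentration primary screen at 10 μM by MTT assay. Cells were NCI-sourced cancer lines grown in appropriate medium at 37 °C, 95% humidity, 5% CO2. Growth inhibition is expressed relative to control.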

[7] = molecular target: Citron Rho-interacting kinase (Homo sapiens) (UniProt O14578); experiment: Inhibition of partial length wild type human CIT expressed in bacterial expression system at 0.5 uM by KINOMEscan method relative to control; procedure, shortened: as §1
[8] = Cmax in Sprague-Dawley rat at 30 mg/kg, po by LC-MS/MS analysis; assay type: ADME, organism-based; design: dose 30 mg/kg, route oral; settings: in vivo
CYP3A4 = CYP3A4 (Homo sapiens, UniProt P08684); experiment: Inhibition of human CYP3A4 at 2 uM using fluorogenic substrate after 30 mins by fluorometric method relative to control; assay type: ADME; settings: probe fluorogenic substrate
MIA PaCa-2 [9] = experiment: Cell cycle arrest in human MIAPaCa2 cells assessed as accumulation at S phase at 1.5 uM after 24 hrs by propidium iodide staining-based flow cytometric method (reference value: 33%); assay type: functional
[10] = molecular target: Cyclin-dependent kinase 5/CDK5 activator 1 (Homo sapiens, UniProt Q00535); experiment: Inhibition of CDK5/cyclin p35 (unknown origin) after 30 mins in presence of [33P]-gamma-ATP by filter binding assay; assay type: protein-complex assay
[11] = Half life in Sprague-Dawley rat at 3 mg/kg, po by LC-MS/MS analysis; assay type: ADME, organism-based; settings: in vivo
Mus musculus [12] = experiment: Toxicity in CD1 nude mouse xenografted with human MIAPaCa2 cells assessed as change in body weight at 25 to 50 mg/kg, po qd administered on day 10 to 25 post tumor inoculation; assay type: organism-based; settings: in vivo
[13] = Half life in mouse hepatocytes at 3 uM after 180 mins by LC-MS/MS analysis; assay type: ADME, cell-based, Hepatocyte
MIA PaCa-2 [14] = experiment: Induction of apoptosis in human MIAPaCa2 cells assessed as caspase-7 cleavage by Western blot method; assay type: functional, cell-based
Procedure, shortened: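 Lysate protein quantified against a BSA standard; 70 μg resolved by SDS-PAGE, transferred to PVDF overnight at 4 °C, 30 V; blocked 1 h in 5% nonfat milk/TBST; primary antibodies 2–4 h, HRP anti-mouse secondary 1 h; ECL detection on X-ray film.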

OVCAR-5 = experiment: Growth inhibition of human OVCAR5 cells after 48 hrs by MTT assay; assay type: functional; settings: OVCAR-5, 48 h; procedure, shortened: as §2
[15] = molecular target: Dual specificity mitogen-activated protein kinase kinase 5 (Homo sapiens) (UniProt Q13163); experiment: Inhibition of partial length wild type human MEK5 expressed in mammalian expression system at 0.5 uM by KINOMEscan method relative to control; procedure, shortened: as §1
MOLT-4 = experiment: Antitumor activity against human MOLT4 cells xenografted in CD1 nude mouse assessed as tumor growth inhibition at 50 mg/kg, po qd administered on day 10 to 25 post tumor inoculation relative to control; assay type: functional; settings: MOLT-4, po, 240 h, read-out: TGI
[16] = Growth inhibition of mouse adenocarcinoma cells after 48 hrs by MTT assay; assay type: functional; settings: Adenocarcinoma cell
[17] = Tmax in BALB/c mouse at 10 mg/kg, po by LC-MS/MS analysis; assay type: ADME, organism-based; settings: in vivo
[18] = molecular target: CDK4/Cyclin D3 (Homo sapiens) (UniProt P11802+P30281); experiment: Inhibition of full length wild type human CDK4/cyclin D3 expressed in mammalian expression system at 0.5 uM by KINOMEscan method relative to control; procedure, shortened: as §1
[19] = Thermodynamic equilibrium solubility of compound in SGF at pH 1.2 after 5 hrs by shake flask method; assay type: physicochemical; settings: read-out: Therm_solubility
Mus musculus [20] = experiment: Toxicity in Swiss albino mouse allografted with Swiss mouse EAC assessed as mortality at 70 to 100 mg/kg, po administered for 9 day; assay type: organism-based; settings: in vivo, 216 h
Ehrlich = experiment: Antitumor activity against Swiss mouse EAC allografted in Swiss albino mouse assessed as tumor growth inhibition at 70 mg/kg, po administered for 9 day measured on day 13 relative to control; assay type: functional; settings: read-out: TGI
CDK9/Cyclin K = CDK9/Cyclin K (Homo sapiens, UniProt P50750); experiment: Inhibition of CDK9/cyclin K (unknown origin) after 30 mins in presence of [33P]-gamma-ATP by filter binding assay; assay type: protein-complex assay
Salmonella typhimurium [21] = experiment: Mutagenicity in Salmonella typhimurium TA100 at 50 ug/plate in presence of liver S9 fraction by Ames test; assay type: toxicity; settings: salmonella enterica subsp. enterica serovar typhimurium
[22] = Volume of distribution at steady state in BALB/c mouse at 1 mg/kg, iv by LC-MS/MS analysis; assay type: ADME, organism-based; settings: in vivo, read-out: Vdss
[23] = molecular target: CDK9/cyclin T1 (Homo sapiens) (UniProt O60563+P50750); experiment: Inhibition of CDK9/cyclin T1 (unknown origin) at 0.5 uM using YSPTSPSYSPTSPSYSPTSPKKK as substrate after 30 mins in presence of [33P]-gamma-ATP by filter binding assay relative to control; assay type: protein-complex assay
[24] = AUC in BALB/c mouse at 30 mg/kg, po by LC-MS/MS analysis; assay type: ADME, organism-based; settings: in vivo
[25] = Initial concentration in BALB/c mouse at 1 mg/kg, iv by LC-MS/MS analysis; assay type: ADME, organism-based; settings: in vivo
Salmonella typhimurium [26] = experiment: Mutagenicity in Salmonella typhimurium TA100 at 50 ug/plate in absence of liver S9 fraction by Ames test; assay type: toxicity; settings: salmonella enterica subsp. enterica serovar typhimurium

CDK9/Cyclin K, sequence (P50750 whole entry): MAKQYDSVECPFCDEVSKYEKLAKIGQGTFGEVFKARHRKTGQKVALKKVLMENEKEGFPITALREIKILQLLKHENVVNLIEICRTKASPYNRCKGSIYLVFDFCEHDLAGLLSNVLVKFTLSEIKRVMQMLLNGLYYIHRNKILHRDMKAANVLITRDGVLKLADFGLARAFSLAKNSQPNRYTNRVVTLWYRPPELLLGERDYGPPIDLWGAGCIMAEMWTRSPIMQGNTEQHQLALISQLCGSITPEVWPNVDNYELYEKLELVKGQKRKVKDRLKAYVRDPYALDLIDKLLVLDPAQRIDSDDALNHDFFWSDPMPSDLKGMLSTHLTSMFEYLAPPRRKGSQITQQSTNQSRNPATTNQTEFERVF
CDK9/Cyclin K, sequence (O75909 whole entry, further chain): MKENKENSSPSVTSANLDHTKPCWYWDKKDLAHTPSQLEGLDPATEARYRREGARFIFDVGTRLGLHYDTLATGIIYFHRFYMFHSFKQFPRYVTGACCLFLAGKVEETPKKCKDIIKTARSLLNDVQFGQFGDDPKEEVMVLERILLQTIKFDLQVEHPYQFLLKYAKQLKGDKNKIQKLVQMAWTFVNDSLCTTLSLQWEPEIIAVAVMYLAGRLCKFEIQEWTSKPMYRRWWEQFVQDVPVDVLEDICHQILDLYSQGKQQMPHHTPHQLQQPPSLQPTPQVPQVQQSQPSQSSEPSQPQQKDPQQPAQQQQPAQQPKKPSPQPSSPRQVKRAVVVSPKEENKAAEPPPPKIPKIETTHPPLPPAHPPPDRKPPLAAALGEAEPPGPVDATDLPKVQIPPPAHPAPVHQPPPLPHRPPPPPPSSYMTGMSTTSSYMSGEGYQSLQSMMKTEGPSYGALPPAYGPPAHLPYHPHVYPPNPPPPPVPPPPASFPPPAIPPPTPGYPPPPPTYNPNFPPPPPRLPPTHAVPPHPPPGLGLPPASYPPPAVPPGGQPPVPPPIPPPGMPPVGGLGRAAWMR
Cyclin-dependent kinase 5/CDK5 activator 1, sequence (Q00535 whole entry): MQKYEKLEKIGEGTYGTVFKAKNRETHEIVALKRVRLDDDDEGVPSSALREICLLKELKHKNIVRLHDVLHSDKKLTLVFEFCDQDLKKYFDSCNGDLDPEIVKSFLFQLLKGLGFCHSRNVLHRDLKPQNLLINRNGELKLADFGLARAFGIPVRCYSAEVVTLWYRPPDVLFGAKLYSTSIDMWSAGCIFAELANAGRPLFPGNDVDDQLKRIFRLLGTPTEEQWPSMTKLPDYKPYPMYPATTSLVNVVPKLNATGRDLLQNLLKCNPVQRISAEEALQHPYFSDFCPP
Cyclin-dependent kinase 5/CDK5 activator 1, sequence (Q15078 whole entry, further chain): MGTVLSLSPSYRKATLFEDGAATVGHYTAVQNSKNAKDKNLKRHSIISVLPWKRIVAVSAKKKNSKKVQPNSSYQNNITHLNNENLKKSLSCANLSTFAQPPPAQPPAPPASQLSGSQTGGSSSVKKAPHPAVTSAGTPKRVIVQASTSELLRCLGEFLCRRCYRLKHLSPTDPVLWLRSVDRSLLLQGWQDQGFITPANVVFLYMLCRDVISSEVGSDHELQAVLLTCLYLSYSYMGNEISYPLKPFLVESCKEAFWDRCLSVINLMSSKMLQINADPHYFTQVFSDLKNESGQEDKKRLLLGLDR
Citron Rho-interacting kinase (Homo sapiens), sequence (O14578 whole entry): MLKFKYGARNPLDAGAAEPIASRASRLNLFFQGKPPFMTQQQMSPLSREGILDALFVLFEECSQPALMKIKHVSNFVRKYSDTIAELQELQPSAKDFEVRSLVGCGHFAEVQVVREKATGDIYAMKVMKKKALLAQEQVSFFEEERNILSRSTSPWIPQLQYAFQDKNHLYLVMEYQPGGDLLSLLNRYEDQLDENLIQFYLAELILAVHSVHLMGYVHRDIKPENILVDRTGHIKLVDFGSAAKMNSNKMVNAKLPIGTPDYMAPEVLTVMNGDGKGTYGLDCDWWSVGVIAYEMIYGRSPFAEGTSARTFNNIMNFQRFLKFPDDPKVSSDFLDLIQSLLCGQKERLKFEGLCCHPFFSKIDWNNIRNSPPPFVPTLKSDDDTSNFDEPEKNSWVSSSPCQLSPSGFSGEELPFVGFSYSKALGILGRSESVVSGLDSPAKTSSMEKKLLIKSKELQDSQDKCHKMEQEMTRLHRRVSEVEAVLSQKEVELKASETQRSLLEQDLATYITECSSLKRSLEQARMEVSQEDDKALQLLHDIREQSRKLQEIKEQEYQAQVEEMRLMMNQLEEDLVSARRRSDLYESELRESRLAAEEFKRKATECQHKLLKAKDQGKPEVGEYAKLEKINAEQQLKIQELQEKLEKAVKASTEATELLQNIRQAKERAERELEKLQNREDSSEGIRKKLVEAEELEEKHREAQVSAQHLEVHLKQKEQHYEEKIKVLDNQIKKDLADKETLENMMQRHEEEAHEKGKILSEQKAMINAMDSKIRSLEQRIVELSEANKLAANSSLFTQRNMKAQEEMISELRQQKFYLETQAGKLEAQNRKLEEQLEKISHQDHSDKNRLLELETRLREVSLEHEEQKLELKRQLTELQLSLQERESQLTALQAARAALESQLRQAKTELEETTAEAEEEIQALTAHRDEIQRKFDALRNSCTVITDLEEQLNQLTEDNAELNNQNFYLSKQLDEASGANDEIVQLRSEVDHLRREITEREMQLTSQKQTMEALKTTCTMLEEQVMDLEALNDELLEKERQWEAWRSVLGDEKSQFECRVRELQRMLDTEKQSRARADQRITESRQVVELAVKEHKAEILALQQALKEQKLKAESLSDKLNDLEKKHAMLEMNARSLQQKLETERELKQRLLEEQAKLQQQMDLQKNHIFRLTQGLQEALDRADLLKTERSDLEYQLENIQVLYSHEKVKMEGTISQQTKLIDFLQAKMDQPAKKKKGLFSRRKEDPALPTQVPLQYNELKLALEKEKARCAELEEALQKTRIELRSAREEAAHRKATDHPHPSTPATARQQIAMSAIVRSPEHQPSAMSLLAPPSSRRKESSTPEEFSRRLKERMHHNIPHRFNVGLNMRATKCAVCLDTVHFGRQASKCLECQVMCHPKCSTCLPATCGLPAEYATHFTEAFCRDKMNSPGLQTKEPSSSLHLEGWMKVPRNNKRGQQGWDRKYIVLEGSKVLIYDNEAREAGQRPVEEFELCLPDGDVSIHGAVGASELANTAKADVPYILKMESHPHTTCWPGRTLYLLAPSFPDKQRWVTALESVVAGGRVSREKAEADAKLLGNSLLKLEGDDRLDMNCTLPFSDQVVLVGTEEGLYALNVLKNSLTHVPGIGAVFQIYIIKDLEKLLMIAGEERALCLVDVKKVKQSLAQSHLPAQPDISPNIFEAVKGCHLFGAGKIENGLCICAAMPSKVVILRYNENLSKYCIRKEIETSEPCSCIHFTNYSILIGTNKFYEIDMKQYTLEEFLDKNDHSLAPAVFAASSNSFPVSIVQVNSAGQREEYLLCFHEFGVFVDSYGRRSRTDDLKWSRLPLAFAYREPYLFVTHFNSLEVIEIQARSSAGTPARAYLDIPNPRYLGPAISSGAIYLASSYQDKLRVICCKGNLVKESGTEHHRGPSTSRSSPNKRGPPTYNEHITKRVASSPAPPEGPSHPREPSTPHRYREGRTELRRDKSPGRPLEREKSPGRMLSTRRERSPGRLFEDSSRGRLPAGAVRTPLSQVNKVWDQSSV
CYP3A4, sequence (P08684 whole entry): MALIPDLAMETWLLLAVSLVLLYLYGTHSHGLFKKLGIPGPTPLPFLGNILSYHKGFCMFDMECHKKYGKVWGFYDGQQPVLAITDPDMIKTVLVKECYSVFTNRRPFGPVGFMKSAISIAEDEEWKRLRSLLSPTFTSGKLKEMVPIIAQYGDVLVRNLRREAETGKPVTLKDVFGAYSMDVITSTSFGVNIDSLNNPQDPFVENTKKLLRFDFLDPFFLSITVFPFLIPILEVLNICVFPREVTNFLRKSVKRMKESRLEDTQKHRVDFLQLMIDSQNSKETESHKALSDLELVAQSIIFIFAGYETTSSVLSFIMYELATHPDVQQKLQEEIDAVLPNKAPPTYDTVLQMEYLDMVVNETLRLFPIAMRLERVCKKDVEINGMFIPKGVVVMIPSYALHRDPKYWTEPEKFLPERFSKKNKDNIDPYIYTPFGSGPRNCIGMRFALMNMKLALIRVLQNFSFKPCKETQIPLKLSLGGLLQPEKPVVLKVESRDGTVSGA
Dual specificity mitogen-activated protein kinase kinase 5 (Homo sapiens), sequence (Q13163 whole entry): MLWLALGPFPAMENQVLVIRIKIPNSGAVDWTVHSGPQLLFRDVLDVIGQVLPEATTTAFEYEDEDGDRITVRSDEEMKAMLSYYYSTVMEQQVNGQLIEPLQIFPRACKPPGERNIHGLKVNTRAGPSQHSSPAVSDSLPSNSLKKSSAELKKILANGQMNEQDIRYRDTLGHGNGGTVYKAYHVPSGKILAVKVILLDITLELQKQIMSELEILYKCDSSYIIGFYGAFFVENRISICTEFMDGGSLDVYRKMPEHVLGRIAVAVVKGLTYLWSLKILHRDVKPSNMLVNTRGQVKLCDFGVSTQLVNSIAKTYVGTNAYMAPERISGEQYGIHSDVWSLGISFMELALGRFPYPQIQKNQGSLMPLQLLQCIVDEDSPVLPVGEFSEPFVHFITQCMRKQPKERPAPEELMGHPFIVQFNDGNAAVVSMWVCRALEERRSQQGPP

In the case of `CN1CC[C@H](c2c(O)cc(O)c3c(=O)cc(/C=C/c4c(Cl)cccc4Cl)oc23)[C@H](O)C1`, the fraction unbound at 5 h, 3 µM [1] was 0.046, the Drug uptake (Lung) was “Active” and the inhibition [2] was greater than 98%. The GI50 (NCI-H226) was 4000 nM, the Cmax [3] was 677 nM and the half-life [4] was 1.43 h. The GI50 (HOP-92) was 3000 nM, the Kp at 8 h [5] was 6.79 and the half-life at 3 µM [6] was 12.1 h. For the same compound, the inhibition of growth at 10 µM (Caco-2) was 68%, the inhibition [7] was greater than 98% and the Cmax [8] was 3620 nM. It also gave an inhibition at 0.5 h, 2 µM (CYP3A4) of 40%, an Activity (MIA PaCa-2 [9]) of 33% and a pIC50 [10] of 7.80. The half-life [11] was 4.67 h, the Activity (Mus musculus [12]) was “Non-Toxic” and the half-life at 3 µM [13] was 3.1 h. For the same compound, the Activity (MIA PaCa-2 [14]) was “Dose-dependent effect”, the GI50 (OVCAR-5) was 7000 nM and the inhibition [15] was greater than 98%. For the same compound, the inhibition in vivo at 50 mg/kg (MOLT-4) was 40 to 52%, the GI50 [16] was 1200 nM and the Tmax [17] was 0.25 to 1.71 h. For the same compound, the inhibition [18] was greater than 98%, the solubility thermodynamic at 5 h [19] was 8.81 µg/mL (≈ 19.1 µM) and the Activity (Mus musculus [20]) was “Non-Toxic”. For the same compound, the inhibition in vivo at 70 mg/kg (Ehrlich) was 31%, the pIC50 (CDK9/Cyclin K) was 6.39 and the Activity (Salmonella typhimurium [21]) was “Non-Toxic”. The Vd [22] was 14.1 L/kg, the inhibition [23] was 94% and the AUC [24] was 11.3 µM·h. The C0 [25] was 859 ng/mL and the Activity (Salmonella typhimurium [26]) was “Non-Toxic”.
